Compound activity (PubChem BioAssay)
Redox H2O2 prof – compounds producing H2O2 with reducing agent – biochemical, NIH compound library profiling, artefact control for MLSCN library redox annotation, primary screen. DTT-dependent redox cycling H2O2, phenol red/HRP absorbance; 100% = 100 µM peroxide control, 0% = buffer. activation, % at 10 µM. 200,000 compounds, 0.03% hits. AID 878;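 active means activation of at least 50% relative to the plate's high and low controls in the primary single-dose screen; inactive means activation below 50%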;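 further: compound incubated with DTT at 0.8 mM final as the reducing agent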
MT stabilizer – stabilizes microtubules in HeLa cells; HeLa tubulin immunostaining HCS, 24 h; share of cells brighter than vehicle mean+2SD; 200,000 compounds, 0.83% hits; % tubulin-high responders, % at 10 µM;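 active means plate Z-score above 3 for both tubulin-high and condensed-nucleus cell shares, with cell loss under 80%, at 10 µM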;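 further: anti alpha tubulin signal scored within the nucleus-defined area of each cell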
Cl transport mod – modulators of human KCC2 chloride dependent transport. Q9H2X9. 190,000 compounds, 2.2% hits. B-score of Tl+ flux slope (higher = more flux/activation; lower = inhibition) at 10 µM. KCC2 cells, thallium flux FluoZin-2 fluorescence. AID 1456;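 active means thallium flux slope and its plate-corrected score both differing from the plate sample mean at a set confidence after two filtering rounds, in either direction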;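 further: slope of fluorescence scaled to starting intensity during 10 to 20 s after thallium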
bCat nuc transl – modulators of beta-catenin nuclear translocation | HeLa beta-catenin nuclear translocation, immunofluorescence imaging | nuclear translocation activity, % at 5 µM | 190,000 compounds, 0.3% hits;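 active means nuclear translocation activity above 50% at 5 µM, with a well cell count of 50 or more; inconclusive means wells under 50 cells across six images, flagged as toxic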;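 further: per-cell ratio of nuclear to cytoplasmic median beta-catenin stain intensity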
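System: HeLa cells, endogenous beta-catenin; compound dosing: 5 µM primary single dose, 0.1% DMSO, 0.02–20 µM confirmation series; incubation: 24 h compound exposure at 37°C, 5% CO2; signal: beta-catenin immunofluorescence imaging with DAPI; evaluation: % activation, nuclear-to-cytoplasmic median beta-catenin signal ratio per cell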
ROMK primary – human ROMK K+ channel modulation, primary screen; P48048; Tet-inducible ROMK, thallium flux fluorescence; actives lie on both sides; B-score at 10 µM; 130,000 compounds, 2% hits; AID 1918;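 active means signal ratio slope over the read window, or its plate-corrected B-score, at least 3 SD from the plate mean, either direction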;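 further: B-score of the F/F0 ratio slope over 7 to 12 s after thallium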
KCC2 secondary – confirmation of human KCC2 transport modulators. 3,700 compounds, 15% hits. AID 1713. shares compounds with Cl transport mod. HEK293-KCC2, thallium flux, FluoZin2 fluorescence; stronger effect = higher value. normalised thallium flux (F/F0 slope) at 10 µM;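 active means thallium flux slope above the same plate's solvent-only control mean plus 3 SD; inconclusive means the two replicate wells disagree; inactive means no significant difference from solvent-only control wells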
KCC2 bumet counter – thallium flux persisting under bumetanide in KCC2 cells, counter-screen secondary assay | shares compounds with Cl transport mod | HEK293-KCC2 + bumetanide/ouabain, thallium flux FluoZin2; stronger effect = higher value | normalized thallium flux at 10 µM | 3,700 compounds, 49% hits | AID 1714;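 active means thallium entry rate above the same plate's blocked-transporter control wells by more than 3 SD; inconclusive means the two repeat wells disagree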;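 further: raw slope of fluorescence over initial fluorescence between 10 and 20 s after thallium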
KCC2 secondary2 – confirmation of human KCC2 transport modulators; shares compounds with Cl transport mod; HEK293-KCC2, thallium flux FluoZin2 fluorescence; actives lie on both sides; F/F0 rise rate, 10–20 s post-thallium; normalized thallium flux at 10 µM; 3,700 compounds, 23% hits; AID 1715;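 active means thallium flux slope more than 3 SD above or below the plate's solvent-only control mean, mostly below; inconclusive means the two repeat wells disagreed; inactive means no significant shift from solvent-only controls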
HEK counter1 – parental HEK flux effect, counter-screen | shares compounds with Cl transport mod | HEK293 parental cells, thallium flux FluoZin2, ouabain; baseline-ratio fluorescence slope, 10–20 s after thallium | thallium flux rate (normalised fluorescence) at 10 µM | 3,700 compounds, 46% hits | AID 1716;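 active means thallium flux rate significantly above the same plate's solvent-only control wells, beyond their mean plus 3 SD; inconclusive means the two replicate wells gave conflicting results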
KCC2 ouabain – KCC2 (human) modulation, ouabain retest; shares compounds with Cl transport mod; AID 1717; raw Tl+ flux slope (below DMSO = inhibition, above = activation) at 10 µM; 3,700 compounds, 48% hits; HEK293-KCC2, thallium flux FluoZin2 fluorescence; bidirectional: low = inhibitor, high = activator;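 active means thallium flux slope beyond 3 SD from same-plate DMSO control mean in most replicates, usually higher, sometimes lower; inconclusive means repeat tests gave conflicting results; inactive means no significant difference from controls in most replicates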;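 further: slope of initial-normalized fluorescence between seconds 10 and 20 after thallium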
HEK293 Tl flux2 – acts in parental HEK cells, second KCC2 counter-screen. shares compounds with Cl transport mod. thallium flux slope at 10 µM. HEK293 parental, thallium flux FluoZin-2 fluorescence slope. 3,700 compounds, 33% hits;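 active means thallium flux slope above the same plate's solvent-control mean plus 3 SD in both duplicate wells; inconclusive means duplicate wells that disagreed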;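 further: run without ouabain in cells lacking the KCC2 cotransporter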
Numbers stand for hits; – = inactive; ? = inconclusive; · = no result given. The list is not random: actives were taken first. Their share in the collection is about 3.7%.

SMILES	Redox H2O2 prof	MT stabilizer	Cl transport mod	bCat nuc transl	ROMK primary	KCC2 secondary	KCC2 bumet counter	KCC2 secondary2	HEK counter1	KCC2 ouabain	HEK293 Tl flux2
C=CCNC(=S)Nc1nc2c(cc1C(=O)OCC)COC(C)(C)C2	·	·	8.5	–	·	–	0.022	–	0.02	0.029	0.021
COc1ccc(-c2cn(-c3ccc(C)cc3)c(=O)n2CC(=O)Nc2ccc(OC)cc2OC)cc1	–	–	·	·	–	–	–	–	–	–	–
O=C(NCc1cccnc1)c1ccccc1NS(=O)(=O)c1ccc(F)cc1F	·	·	–	–	·	·	·	·	·	·	·
Cc1[nH]n(-c2ccccc2)c(=O)c1/C=N/N1C(=O)c2ccc3c4c(ccc(c24)C1=O)CC3	–	–	11	–	·	?	0.021	–	0.012	?	–
S=c1[nH]nc(-c2ccco2)n1/N=C/c1ccc(Cl)cc1	–	–	4.1	–	–	0.015	0.15	–	0.053	0.074	0.013
CCC(C)n1c(SCC(=O)NC(=O)c2cccn2C)nc2ccccc2c1=O (stereo not drawn)	–	–	21.9	–	–	0.0159	0.0964	–	0.0372	0.0424	0.0166
CC1CCCN(CCOc2ccc3ccccc3c2Br)C1 (stereo not drawn)	–	–	–	–	–	·	·	·	·	·	·
O=C(Nc1ccc2c(c1)Cc1ccccc1-2)c1ccco1	–	–	·	–	–	?	0.05	–	0.023	–	0.013
CN(C)n1cnc2ccsc2c1=O	–	–	–	–	–	·	·	·	·	·	·
C/C(=N\O)c1sc(-c2ccccc2)nc1C	–	–	–	–	–	·	·	·	·	·	·
CCCC(=O)Nc1nc(-c2ccc3c(c2)CCN3S(C)(=O)=O)cs1	–	–	6.22	·	·	–	–	–	?	–	–
O=C1CN(C(=O)COC(=O)CCC(=O)c2ccc3c(c2)OCCO3)c2ccccc2N1	–	–	-4.4	–	·	–	–	0.024	–	–	–
O=C(CSc1nnnn1-c1ccccc1)Nc1nsc(-c2ccccc2)n1	–	–	-6.3	–	·	–	–	0.024	–	–	–
CN(C(=O)CSc1ncnc2sc(-c3ccccc3)cc12)C1CCS(=O)(=O)C1 (stereo not drawn)	–	–	138	–	–	–	0.107	0.108	0.115	0.102	0.114
CC(C)(C)OC(=O)NCCc1nnc(SCC(=O)Nc2cccc(Cl)c2)o1	–	–	·	–	·	·	·	·	·	·	·
O=C(COc1ccc(Cl)cc1Cl)OCC(=O)N1CCCc2ccccc21	–	–	–	–	·	·	·	·	·	·	·
CN1N=C2c3ccccc3CCC2C1c1ccc(Cl)cc1 (stereo not drawn)	·	·	·	–	·	·	·	·	·	·	·
NC(=O)c1ccsc1NC(=O)C1CCCN1S(=O)(=O)c1ccc(Cl)cc1 (stereo not drawn)	–	–	·	–	–	·	·	·	·	·	·
O=C(CSc1nnc(-c2ccccc2Br)o1)N1CCc2ccccc2C1	–	–	-5.4	–	·	–	–	0.021	?	0.011	–
CCOC(=O)c1[nH]c(C)c(C(=O)OCC)c1C	–	–	–	·	·	·	·	·	·	·	·
CC(=O)Nc1ncc2c(n1)CC(c1ccco1)CC2=O (stereo not drawn)	–	–	·	·	–	·	·	·	·	·	·
O=C(NC(=S)Nc1ccc(N2CCOCC2)cc1)c1cccs1	–	–	3.1	–	–	–	0.033	–	?	–	–
